ChEMBL document CHEMBL1125570 (J Med Chem, 1992)

Assays:
[1] = target: T1, Serotonin 2 (5-HT2) receptor (Rattus norvegicus) (UniProt P30994+P08909+P14842); experiment: Selectivity ratio for 5-HT1C compared to 5-HT2 receptors.; assay type: protein assay
Outline: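 Ratio of 5-HT1C Ki over 5-HT2 Ki. Both come from rat frontal cortex competition assays run in triplicate for 15 min at 37 °C. The 5-HT1C assay used 1 nM [3H]mesulergine with 100 nM spiperone present. […] Ki values were derived from IC50 by Cheng–Prusoff.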

[2] = target: Serotonin 2 (5-HT2) receptor (Rattus norvegicus, UniProt P14842); experiment: Binding affinity against 5-hydroxytryptamine 2 receptor in rat using [3H]ketanserin as radioligand
Outline: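 Male Sprague-Dawley rat (200–250 g) frontal cortex membranes in 50 mM Tris·HCl/0.5 mM EDTA/10 mM MgCl2, pH 7.4, plus 0.1% ascorbate and 10⁻⁵ M pargyline. Nonspecific binding defined by 1.0 μM cinanserin. Run in triplicate, 15 min at 37 °C, then filtration. Ki = IC50/(1 + D*/KD*).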

[3] = target: T2, 5-hydroxytryptamine receptor 2C (Rattus norvegicus, UniProt P08909); experiment: Binding affinity against 5-hydroxytryptamine 1C receptor in rat using [3H]mesulergine as radioligand
T2 sequence (P08909 whole entry): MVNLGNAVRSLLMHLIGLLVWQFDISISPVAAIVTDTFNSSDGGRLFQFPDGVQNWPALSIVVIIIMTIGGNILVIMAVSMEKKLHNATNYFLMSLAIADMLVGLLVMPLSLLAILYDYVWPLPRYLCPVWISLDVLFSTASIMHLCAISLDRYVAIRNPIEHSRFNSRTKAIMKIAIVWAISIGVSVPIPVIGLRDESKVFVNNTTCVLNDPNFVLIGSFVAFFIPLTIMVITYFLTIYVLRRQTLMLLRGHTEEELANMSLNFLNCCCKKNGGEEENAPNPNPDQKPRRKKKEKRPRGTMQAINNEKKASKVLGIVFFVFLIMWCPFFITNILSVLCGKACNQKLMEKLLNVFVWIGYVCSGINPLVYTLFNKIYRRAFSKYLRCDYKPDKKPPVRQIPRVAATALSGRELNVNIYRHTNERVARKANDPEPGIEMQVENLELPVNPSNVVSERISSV
Outline: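 Rat frontal cortex homogenate (male Sprague-Dawley, 200–250 g), washed in 50 mM Tris·HCl, 0.5 mM EDTA, 10 mM MgCl2, pH 7.4, with 0.1% ascorbate and 10⁻⁵ M pargyline. 10 mg wet tissue, 1 nM [3H]mesulergine, 100 nM spiperone to block 5-HT2 sites, nonspecific binding with 1.0 μM mianserin. Incubated 15 min at 37 °C, triplicates, filtration. Ki from IC50 via Cheng–Prusoff.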

[4] = target: T3, Serotonin 2 (5-HT2) receptor (Rattus norvegicus, UniProt P30994+P08909+P14842); experiment: Inhibitory activity against 5-hydroxytryptamine 2 receptor; assay type: protein assay
Outline: (§1)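 Male Sprague-Dawley rat (200–250 g) frontal cortex membranes in 50 mM Tris·HCl/0.5 mM EDTA/10 mM MgCl2, pH 7.4, plus 0.1% ascorbate and 10⁻⁵ M pargyline. […] Nonspecific binding defined by 1.0 μM cinanserin. Run in triplicate, 15 min at 37 °C, then filtration. Ki = IC50/(1 + D*/KD*).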

[5] = target: T1, Serotonin 2 (5-HT2) receptor (Rattus norvegicus); experiment: Selectivity for 5-HT1C and 5-HT2 receptors, ratio of Ki; assay type: protein assay
Outline: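 Both come from rat frontal cortex competition assays run in triplicate for 15 min at 37 °C. The 5-HT1C assay used 1 nM [3H]mesulergine with 100 nM spiperone present. Ki values were derived from IC50 by Cheng–Prusoff.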

[6] = target: T3, Serotonin 2 (5-HT2) receptor; experiment: Binding affinity against 5-Hydroxy tryptamine 2 (5-hydroxytryptamine 2)receptor; assay type: protein assay
[7] = target: T2, 5-hydroxytryptamine receptor 2C; experiment: Binding affinity against 5-hydroxytryptamine 1C receptor
[8] = target: T3, Serotonin 2 (5-HT2) receptor; experiment: Inhibitory constant against 5-hydroxytryptamine 2 receptor; assay type: protein assay; outline: as §1

T1 sequence (P14842 whole entry, looked up, one chain of several): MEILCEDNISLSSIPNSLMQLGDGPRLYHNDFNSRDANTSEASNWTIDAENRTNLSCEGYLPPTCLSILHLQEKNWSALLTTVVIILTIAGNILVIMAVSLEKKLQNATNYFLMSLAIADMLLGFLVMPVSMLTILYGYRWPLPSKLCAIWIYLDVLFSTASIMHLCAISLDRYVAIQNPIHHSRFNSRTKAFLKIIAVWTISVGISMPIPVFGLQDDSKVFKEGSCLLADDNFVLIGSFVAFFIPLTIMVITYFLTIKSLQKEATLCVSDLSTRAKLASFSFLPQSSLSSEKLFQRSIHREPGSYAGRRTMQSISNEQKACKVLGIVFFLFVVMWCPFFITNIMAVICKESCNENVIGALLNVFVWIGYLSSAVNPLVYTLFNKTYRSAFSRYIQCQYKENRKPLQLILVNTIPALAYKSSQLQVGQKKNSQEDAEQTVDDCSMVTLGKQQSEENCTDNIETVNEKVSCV
T1 sequence (P30994 whole entry, looked up, one chain of several): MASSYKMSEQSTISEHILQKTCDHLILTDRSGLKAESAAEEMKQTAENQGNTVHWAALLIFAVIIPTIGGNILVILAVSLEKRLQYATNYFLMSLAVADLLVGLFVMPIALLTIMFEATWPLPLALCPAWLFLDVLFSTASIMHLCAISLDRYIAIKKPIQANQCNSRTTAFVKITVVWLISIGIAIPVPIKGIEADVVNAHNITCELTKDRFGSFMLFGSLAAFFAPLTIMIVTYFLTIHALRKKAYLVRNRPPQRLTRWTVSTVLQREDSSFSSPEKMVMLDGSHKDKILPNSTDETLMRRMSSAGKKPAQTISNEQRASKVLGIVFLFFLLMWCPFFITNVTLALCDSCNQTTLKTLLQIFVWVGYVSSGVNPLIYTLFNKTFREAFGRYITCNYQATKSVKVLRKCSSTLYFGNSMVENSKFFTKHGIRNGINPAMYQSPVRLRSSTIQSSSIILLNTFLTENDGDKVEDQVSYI

| Compound | Ratio [1] | Ki [2] [nM] | Ki [3] [nM] | other results |
| --- | --- | --- | --- | --- |
| CN(CCCc1ccccc1)CCn1c(=O)[nH]c2ccccc2c1=O.O=C(O)C(=O)O | 2 | 640 | 1390 | – |
| O=C(O)C(=O)O.O=c1[nH]c2ccccc2c(=O)n1CCN1CCC(Cc2ccc(F)cc2)CC1 | 17 | 12 | 200 | – |
| O=C(O)C(=O)O.O=c1[nH]c2ccccc2c(=O)n1CCN1CCC(C(O)c2ccccc2)CC1 (configuration not stated) | > 15 | 655 | > 10000 | – |
| CN1CCN(C2CC(c3ccc(F)cc3)c3ccccc32)CC1 (single isomer, unassigned; (+)) | – | – | – | IC50 [4]: 4.9 nM |
| O=C(O)/C=C\C(=O)O.O=C(c1ccccc1)C1CCN(CCn2c(=O)[nH]c3ccccc3c2=O)CC1 | 115 | 6.5 | 760 | – |
| O=C(O)/C=C\C(=O)O.O=c1[nH]c2ccccc2c(=O)n1CCNCCCCc1ccccc1 | > 50 | 180 | > 10000 | – |
| O=C(NCCN1CCC(C(=O)c2ccc(F)cc2)CC1)Nc1ccccc1.O=C(O)C(=O)O | 50 | 4.3 | 200 | – |
| O=C(O)C(=O)O.O=C(c1ccc(F)cc1)C1CCN(CCc2ccccc2)CC1 | 15 | 8.5 | 145 | – |
| OC(c1ccccc1)C1CCN(CCc2ccc(F)cc2)CC1 (configuration not stated) | – | – | – | IC50 [4]: 0.9 nM |
| O=C1NCCN1CCN1CCN(C2CC(c3ccc(F)cc3)c3ccccc32)CC1 (configuration not stated) | – | – | – | IC50 [4]: 3.4 nM |
| CN1CCN(C(=O)c2ccccc2)CC1 | – | > 10000 | > 10000 | – |
| CN1CCC(Cc2ccccc2)CC1.Cl | – | – | – | Ki ratio [5]: > 2; Ki [6]: 3870 nM; Ki [7]: > 10000 nM |
| O=C(c1ccccc1)N1CCNCC1 | – | > 10000 | > 10000 | – |
| O=C(O)/C=C\C(=O)O.O=c1[nH]c2ccccc2c(=O)n1CCN1CCC(Cc2ccccc2)CC1 | 30 | 32 | 970 | – |
| O=C(NCCN1CCC(C(=O)c2ccc(F)cc2)CC1)c1ccccc1.O=C(O)C(=O)O | 100 | 16 | 1610 | – |
| O=C(c1ccccc1)C1CCNCC1 | > 3 | 3320 | > 10000 | – |
| CN1CCN(CCn2c(=O)[nH]c3ccccc3c2=O)CC1.Cl.Cl | – | > 10000 | > 10000 | – |
| O=C(O)C(=O)O.O=C(c1ccc(F)cc1)C1CCN(CCCCc2ccccc2)CC1 | 120 | 5.3 | 620 | – |

| Compound | Ratio [1] | Ki [2] [nM] | Ki [3] [nM] | other results |
| --- | --- | --- | --- | --- |
| CN(C)CCn1c(=O)[nH]c2ccccc2c1=O | – | > 10000 | > 10000 | – |
| O=C(O)/C=C\C(=O)O.O=c1[nH]c2ccccc2c(=O)n1CCNCCCc1ccccc1 | > 10 | 660 | > 10000 | – |
| CCN1CCC(C(=O)c2ccc(F)cc2)CC1 | 12 | 260 | 3160 | – |
| O=C(O)C(=O)O.O=C(c1ccc(F)cc1)C1CCN(CCCCCc2ccccc2)CC1 | 40 | 10 | 420 | – |
| O=C(c1ccc(F)cc1)C1CCN(CCn2c(=O)[nH]c3ccccc3c2=O)CC1 [KETANSERIN] | – | – | 50 | – |
| O=C(O)C(=O)O.O=C(c1ccc(F)cc1)C1CCN(CCCc2ccccc2)CC1 | 60 | 16 | 940 | – |
| CN1CCN(C(=O)c2ccc(F)cc2)CC1 | – | > 10000 | > 10000 | – |
| Cl.O=c1[nH]c2ccccc2c(=O)n1CCN1CCCCC1 | – | > 10000 | > 10000 | – |
| O=C(c1ccc(F)cc1)C1CCNCC1 | 2 | 430 | 1100 | – |
| Cl.O=C(CCCN1CCC(C(=O)c2ccc(F)cc2)CC1)c1ccccc1 | 50 | 6.5 | 350 | – |
| O=C(O)C(=O)O.O=C(c1ccc(F)cc1)C1CCN(Cc2ccccc2)CC1 | 120 | 25 | 3000 | – |
| CN1CCC(C(=O)c2ccc(F)cc2)CC1 | 12 | 125 | 1510 | – |
| c1ccc(CC2CCNCC2)cc1 | – | – | – | Ki [6]: > 10000 nM; Ki [7]: > 10000 nM |
| c1ccc(CN2CCNCC2)cc1 | – | > 10000 | > 10000 | – |
| CCN1CCC(C(O)c2ccc(F)cc2)CC1.O=C(O)/C=C\C(=O)O (configuration not stated) | – | > 10000 | > 10000 | – |
| Cl.NCCn1c(=O)[nH]c2ccccc2c1=O | – | > 10000 | > 10000 | – |
| CN1CCN(Cc2ccc(F)cc2)CC1.Cl.Cl | – | > 10000 | > 10000 | – |
| OC(c1ccccc1)C1CCN(CCc2ccccc2)CC1 (configuration not stated) [GLEMANSERIN] | – | – | – | Ki [8]: 12.5 nM |
